Experimental data of several laboratories.
≈ marks a conversion by molar mass, not a printed value.

Clc1ccccc1C(c1ccccc1)(c1ccccc1)n1ccnc1 — MIC (Cryptococcus neoformans; microbial growth; clinical isolate): 4 µg/mL
C=C(F)C(=O)N1CCN(c2nc(OC[C@@H]3CCCN3C)nc3c2CCN(c2cccc4cccc(Cl)c24)C3)C[C@@H]1CC#N — IC50 (NCI-H358; cell growth or viability, ATP luminescence; 3D culture): 3.85 nM
C=CC(=O)NC1CCN(c2ncc3ncnc(Nc4ccc(Oc5ccc6c(c5)ncn6C)c(C)c4)c3n2)CC1 — EC50 (SNU-182; cell growth or viability): 0.191 nM
COc1cc2nc(N3CCN(C(=O)C4COc5ccccc5O4)CC3)nc(N)c2cc1OC (centres unmarked) — IC50 (CNE-2; cell growth or viability, MTT; 48 h): 30700 nM
C=CCc1ccc(O)c(OC)c1 — MFC (Cryptococcus neoformans; microbial killing, broth dilution; clinical isolate): 400 µg/mL (≈ 2440 µM)
COc1ccc(C2c3c(C)nn(-c4ccccc4)c3NN2C(=O)c2ccncc2)cc1 (centres unmarked) — MIC (Cryptococcus neoformans; microbial growth; clinical isolate): > 100 µg/mL
O=C1C(Br)=C(Br)C(=O)c2ccccc21 — MIC (Nakaseomyces glabratus; microbial growth, broth dilution; ATCC2001; 24 h): 6.25 µg/mL
COc1ccc2c(C(=O)c3c(F)c(F)c(F)c(F)c3F)c(-c3ccc(OC)c(O)c3)[nH]c2c1 — IC50 (tubulin polymerisation, inhibitor, absorbance): > 20000 nM
Cc1nn(-c2ccccc2)c2c1C(c1ccco1)N(C(=O)c1ccncc1)N2 (centres unmarked) — MIC (Cryptococcus neoformans; microbial growth; clinical isolate): 2 µg/mL
C=CC(=O)N1CCN(c2nc(=O)n(-c3c(C)ccnc3C(C)C)c3nc(-c4c(O)cccc4F)c(F)cc23)[C@@H](C)C1 — IC50 (ASPC1; cell growth or viability, ATP luminescence): > 10000 nM
Nc1ccc(/C=C/C(=O)N2CCc3c(oc4c(-c5ccc(F)cc5)cc(-c5ccc(C(=O)N6C[C@@H]7[C@H](C6)C7(F)F)nn5)cc34)C2)cn1 — IC50 (ASPC1; cell growth or viability, CCK-8; 72 h): 260 nM
Cc1c(C(=O)O)ccc2c3n(nc12)[C@@H]1[C@H](C3)N(CC2CC2)[C@@]2(C(=O)Nc3cc(Cl)ccc32)[C@H]1c1cccc(Cl)c1F — GI50 (SW982; cell growth or viability, resazurin): 0.34 nM
Cc1nn(-c2ccccc2)c2c1C(c1cncs1)N(C(=O)c1ccncc1)N2 (centres unmarked) — MIC (Cryptococcus neoformans; microbial growth; clinical isolate): 64 µg/mL
O=C(O)c1cn(C2CC2)c2cc(N3CCNCC3)c(F)cc2c1=O — MIC (Bacillus subtilis; microbial growth; ATCC6051): 2 µM
